Test results published in ChEMBL document CHEMBL3244034, “Semisynthetic cephalosporins. Synthesis and structure-activity relationships of 7-(1-pyrryl)- and 7-(1-indolyl)acetamidocephalosporin derivatives” (1978).
In brackets after ≈: the same amount, converted by molar mass. Activity calls are given as the source filed them. The rule behind the calls is not given here.

Experiments:
Staphylococcus aureus [1] = assay: Antibacterial activity against benzylpenicillin-resistant Staphylococcus aureus after 17 hrs by serial two fold dilution method; type: functional
Method in brief: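 Agar dilution MIC. Compound was serially diluted twofold in Mueller-Hinton agar. The surface was inoculated with a diluted 18-24-h broth culture […]. Plates were incubated 17 h at 37 °C. MIC was taken as the lowest concentration giving complete or virtually complete inhibition of visible growth.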

Staphylococcus aureus [2] = assay: Antibacterial activity against Staphylococcus aureus after 17 hrs by serial two fold dilution method; type: functional
Method in brief: (§1)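 Agar dilution MIC: compound serially diluted twofold in Mueller-Hinton agar. Plate surfaces were inoculated with a suitably diluted 18-24-h broth culture and incubated 17 h at 37 °C. MIC was read as the lowest concentration giving complete or virtually complete inhibition of visible growth.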

[3] = test system: Staphylococcus epidermidis; assay: Antibacterial activity against Staphylococcus epidermidis after 17 hrs by serial two fold dilution method; type: functional; method in brief: as §1
Enterococcus faecalis = assay: Antibacterial activity against Staphylococcus faecalis after 17 hrs by serial two fold dilution method; type: functional; method in brief: as §1
Streptococcus pyogenes [4] = assay: Antibacterial activity against Streptococcus pyogenes after 17 hrs by serial two fold dilution method; type: functional; method in brief: as §1
Klebsiella aerogenes = assay: Antibacterial activity against Enterobacter aerogenes after 17 hrs by serial two fold dilution method; type: functional
Enterobacter cloacae = assay: Antibacterial activity against Enterobacter cloacae after 17 hrs by serial two fold dilution method; type: functional
Escherichia coli [5] = assay: Antibacterial activity against Escherichia coli after 17 hrs by serial two fold dilution method; type: functional; method in brief: as §1
Klebsiella pneumoniae [6] = assay: Antibacterial activity against Klebsiella pneumoniae after 17 hrs by serial two fold dilution method; type: functional; method in brief: as §1
Proteus mirabilis [7] = assay: Antibacterial activity against Proteus mirabilis after 17 hrs by serial two fold dilution method; type: functional; method in brief: as §1
Proteus vulgaris = assay: Antibacterial activity against Proteus vulgaris after 17 hrs by serial two fold dilution method; type: functional; method in brief: as §1
Providencia stuartii = assay: Antibacterial activity against Providencia stuartii after 17 hrs by serial two fold dilution method; type: functional; method in brief: as §1
Pseudomonas aeruginosa = assay: Antibacterial activity against Pseudomonas aeruginosa after 17 hrs by serial two fold dilution method; type: functional; method in brief: as §1
Salmonella [8] = assay: Antibacterial activity against Salmonella schottmuelleri after 17 hrs by serial two fold dilution method; type: functional; method in brief: as §1
Streptococcus pneumoniae = assay: Antibacterial activity against Streptococcus pneumoniae after 17 hrs by serial two fold dilution method; type: functional; method in brief: as §1
Staphylococcus aureus [9] = assay: Antibacterial activity against benzylpenicillin-resistant Staphylococcus aureus infected in sc dosed CD1 mouse assessed as host survival administered 1 and 4 hrs after infection measured on day 4; type: functional
Method in brief: (§2)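 Male albino CD-1 mice, 20 (± 1) g, infected intraperitoneally with a bacterial suspension giving uniformly lethal infection. Groups of ten mice were treated subcutaneously with antibiotic at 1 and 4 h post-infection. Survival over 4 days was recorded.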

Escherichia coli [10] = assay: Antibacterial activity against Escherichia coli infected in sc dosed CD1 mouse assessed as host survival administered 1 and 4 hrs after infection measured on day 4; type: functional; method in brief: as §2
Klebsiella pneumoniae [11] = assay: Antibacterial activity against Klebsiella pneumoniae infected in sc dosed CD1 mouse assessed as host survival administered 1 and 4 hrs after infection measured on day 4; type: functional; method in brief: as §2
Proteus mirabilis [12] = assay: Antibacterial activity against Proteus mirabilis infected in sc dosed CD1 mouse assessed as host survival administered 1 and 4 hrs after infection measured on day 4; type: functional; method in brief: as §2
Salmonella [13] = assay: Antibacterial activity against Salmonella schottmuelleri infected in sc dosed CD1 mouse assessed as host survival administered 1 and 4 hrs after infection measured on day 4; type: functional; method in brief: as §2
Neisseria gonorrhoeae = assay: Antibacterial activity against Neisseria gonorrhoeae after 17 hrs by serial two fold dilution method; type: functional, organism-based
Haemophilus influenzae = assay: Antibacterial activity against Haemophilus influenzae after 17 hrs by serial two fold dilution method; type: functional, organism-based
Bacteroides fragilis = assay: Antibacterial activity against Bacteroides fragilis after 17 hrs by serial two fold dilution method; type: functional, organism-based
Fusobacterium varium = assay: Antibacterial activity against Fusobacterium varium after 17 hrs by serial two fold dilution method; type: functional, organism-based
Streptococcus pyogenes [14] = assay: Antibacterial activity against Streptococcus pyogenes infected in po dosed CD1 mouse assessed as host survival administered 1 and 4 hrs after infection measured on day 4; type: functional

Structure (SMILES) | MIC (Staphylococcus aureus [1]) [µg/mL] | MIC (Staphylococcus aureus [2]) [µg/mL] | MIC [3] [µg/mL] | MIC (Enterococcus faecalis) [µg/mL] | MIC (Streptococcus pyogenes [4]) [µg/mL] | MIC (Klebsiella aerogenes) [µg/mL] | MIC (Enterobacter cloacae) [µg/mL] | MIC (Escherichia coli [5]) [µg/mL] | MIC (Klebsiella pneumoniae [6]) [µg/mL] | MIC (Proteus mirabilis [7]) [µg/mL] | MIC (Proteus vulgaris) [µg/mL] | MIC (Providencia stuartii) [µg/mL] | MIC (Pseudomonas aeruginosa) [µg/mL] | MIC (Salmonella [8]) [µg/mL] | MIC (Streptococcus pneumoniae) [µg/mL] | also measured
Cn1nnnc1SCC1=C(C(=O)O)N2C(=O)[C@@H](NC(=O)Cn3ccc4ccccc43)[C@H]2SC1 | 0.2 (≈ 0.412 µM) | 0.1 (≈ 0.206 µM) | 0.4 (≈ 0.824 µM) | > 100 | 0.05 (≈ 0.103 µM) | 50 (≈ 103 µM) | 50 (≈ 103 µM) | 12.5 (≈ 25.7 µM) | 12.5 (≈ 25.7 µM) | 50 (≈ 103 µM) | > 100 | 25 (≈ 51.5 µM) | > 100 | 6.2 (≈ 12.8 µM) |  | 
CC(=O)OCC1=C(C(=O)O)N2C(=O)[C@@H](NC(=O)Cn3cccc3)[C@H]2SC1 | 1.6 (≈ 4.22 µM) | 0.8 (≈ 2.11 µM) | 3.1 (≈ 8.17 µM) | > 100 | 0.4 (≈ 1.05 µM) | > 100 | > 100 | 6.2 (≈ 16.3 µM) | 6.2 (≈ 16.3 µM) | 12.5 (≈ 32.9 µM) | > 100 | 50 (≈ 132 µM) | > 100 | 3.1 (≈ 8.17 µM) | 0.4 (≈ 1.05 µM) | 
Cn1nnnc1SCC1=C(C(=O)O)N2C(=O)[C@@H](NC(=O)Cn3cccc3C=O)[C@H]2SC1 | 1.6 (≈ 3.45 µM) | 0.8 (≈ 1.73 µM) | 3.1 (≈ 6.69 µM) | > 100 | 0.2 (≈ 0.431 µM) | 100 (≈ 216 µM) | > 100 | 12.5 (≈ 27 µM) | 12.5 (≈ 27 µM) | 50 (≈ 108 µM) | > 100 | 50 (≈ 108 µM) | > 100 | 6.2 (≈ 13.4 µM) |  | 
CCOC(=O)C(C(=O)N[C@@H]1C(=O)N2C(C(=O)O)=C(COC(C)=O)CS[C@H]12)n1cccc1 (some centres not stated) | 6.2 (≈ 13.7 µM) | 1.6 (≈ 3.54 µM) | 3.1 (≈ 6.87 µM) | > 100 | 0.4 (≈ 0.886 µM) | 25 (≈ 55.4 µM) | 25 (≈ 55.4 µM) | 25 (≈ 55.4 µM) | 25 (≈ 55.4 µM) | 50 (≈ 111 µM) | > 100 | 12.5 (≈ 27.7 µM) | > 100 | 25 (≈ 55.4 µM) | 0.4 (≈ 0.886 µM) | 
Cc1nnc(SCC2=C(C(=O)O)N3C(=O)[C@@H](NC(=O)Cn4cnnn4)[C@H]3SC2)s1 [CEFAZOLIN] | 0.4 (≈ 0.88 µM) | 0.2 (≈ 0.44 µM) | 0.8 (≈ 1.76 µM) | > 100 | 0.1 (≈ 0.22 µM) | > 50 |  | 0.8 (≈ 1.76 µM) | 1.6 (≈ 3.52 µM) | 6.2 (≈ 13.6 µM) | > 100 | > 50 | > 100 | 1.6 (≈ 3.52 µM) | 0.1 (≈ 0.22 µM) | ED50 (Staphylococcus aureus [9]): 22 mg/kg; ED50 (Escherichia coli [10]): 0.6 mg/kg; ED50 (Klebsiella pneumoniae [11]): 42 mg/kg; ED50 (Proteus mirabilis [12]): 79 mg/kg; ED50 (Salmonella [13]): 2.2 mg/kg; Activity (Neisseria gonorrhoeae): inactive; Activity (Haemophilus influenzae): inactive; Activity (Bacteroides fragilis): inactive; Activity (Fusobacterium varium): inactive; ED50 (Streptococcus pyogenes [14]): 1.8 mg/kg
Cc1nnc(SCC2=C(C(=O)O)N3C(=O)[C@@H](NC(=O)Cn4ccc5ccccc54)[C@H]3SC2)s1 | 0.2 (≈ 0.399 µM) | 0.1 (≈ 0.199 µM) | 0.4 (≈ 0.797 µM) | > 100 | 0.05 (≈ 0.0997 µM) | 100 (≈ 199 µM) | 100 (≈ 199 µM) | 50 (≈ 99.7 µM) | 50 (≈ 99.7 µM) | 50 (≈ 99.7 µM) | > 100 | 25 (≈ 49.8 µM) | > 100 | 25 (≈ 49.8 µM) | ≤ 0.025 | 
